Experimental findings from publication PMC9050490 (RSC Advances, 2020) are described below.

In one assay the test system is Karpas299 cells. As to the kind of experiment: MTT antiproliferative assay, Karpas299. It is filed as cell-based. In outline: (§1)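 Cells were pre-incubated 24 h at 37 °C under 5% CO2, then exposed to a range of test compound concentrations dissolved in culture medium. MTT (5 mg mL−1 solution) was added for 4 h and formazan dissolved in DMSO. Absorbance was read at 630 nm. IC50 came from a non-linear curve fit, and growth inhibition was also reported.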

Another assay has as its system HepG2 cells. As to the kind of experiment: MTT antiproliferative assay, HepG2. The class given is cell-based, human. In outline:
as §1

In the next assay the test system is MCF-7 cells. The assay can be described thus: MTT antiproliferative assay, MCF-7. It is filed as cell-based. Particulars: Homo sapiens, MCF7, read-out: Antiproliferative activity IC50. A digest of the protocol: as §1
The next assay concerns PC-3 cells. The assay can be described thus: MTT antiproliferative assay, PC-3. Particulars: Homo sapiens, PC-3, read-out: Antiproliferative activity IC50. It is filed as cell-based. In outline: as §1
For the next assay, the system named is A549 cells. As to the kind of experiment: MTT antiproliferative assay, A549. It is filed as cell-based. Particulars: Homo sapiens, A549, read-out: Antiproliferative activity IC50. A digest of the protocol: as §1

For the compound `CC1(C)[C@@H](O)CC[C@]2(C)[C@H]3C(=O)C=C4[C@@H]5C[C@@](C)(C(=O)N6CCN(C(=O)c7ccc(Cl)cc7)CC6)CC[C@]5(C)CC[C@@]4(C)[C@]3(C)CC[C@@H]12` [Compound 4i, 3β-Hydroxy-30-(4-(4-chlorobenzoyl)-1-piperazinyl)-olean-12-ene-11,30-dione], the growth inhibition was 0.00% in the assay with Karpas299 cells (Karpas299, 2 μg mL^−1, MTT); 12.76% in the assay on Karpas299 cells (Karpas299, 20 μg mL^−1, MTT); 0.00% in the assay on HepG2 cells (HepG2, 2 μg mL^−1, MTT); 19.10% in the assay on HepG2 cells (HepG2, 20 μg mL^−1, MTT).
As for `C[C@@H](Oc1cc(-c2cnn(C3CCNCC3)c2)cnc1N)c1c(Cl)ccc(F)c1Cl` [Crizotinib], the IC50 was determined as 2.82 µM in the assay on Karpas299 cells (Homo sapiens, KARPAS-299, read-out: Antiproliferative activity IC50); 10.6 µM in the assay with HepG2 cells (Homo sapiens, HepG2, read-out: Antiproliferative activity IC50); 4.09 µM in the assay on MCF-7 cells; 7.33 µM with PC-3 cells; 1.49 µM in the assay with A549 cells. For the same compound, the inhibition at 2 µg/mL in the assay with HepG2 cells (Homo sapiens, HepG2, read-out: growth inhibition, HepG2, 2 μg mL^−1, MTT) is 27.1%. In the assay on HepG2 cells (Homo sapiens, HepG2, read-out: growth inhibition, HepG2, 20 μg mL^−1, MTT), the inhibition at 20 µg/mL is 97.8%.
